What was measured:
Canis familiaris [1] = test: Increase in cardiac force in dog at 75 ug/kg intravenous dose; assay type: functional, Canis lupus familiaris
Canis familiaris [2] = species: Canis familiaris; test: 50% increase in cardiac force in dog by id dose; assay type: functional; conditions: Canis lupus familiaris, Heart
Procedure, shortened: (§1)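 Anesthetized dogs; the value is the dose, given iv or intraduodenally, that raises cardiac force by 50%.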

Canis familiaris [3] = test: 50% increase in cardiac force in dog by intravenous dose; assay type: functional; conditions: Canis lupus familiaris, Heart; procedure, shortened: as §1

| Structure (SMILES) | Change (Canis familiaris [1]) [%] | ED50 (Canis familiaris [2]) [µg/kg] | ED50 (Canis familiaris [3]) [µg/kg] |
| --- | --- | --- | --- |
| CN1C(=O)C[S+]([O-])c2cc(C3=NNC(=O)CC3)ccc21 (stereo unspecified) | -3 | – | – |
| O=C1CCC(c2ccc3c(c2)SCC(=O)N3)=NN1 | 62 | – | – |
| CC1CC(=O)NN=C1c1ccc2c(c1)OCC(=O)N2 (stereo unspecified) [BEMORADAN] | – | 10 | 5.4 |
| CN1C(=O)CSc2cc(C3=NNC(=O)CC3)ccc21 | 38 | – | – |
| CN1C(=O)CS(=O)(=O)c2cc(C3=NNC(=O)CC3)ccc21 | 20 | – | – |
